Screening data (PubChem)
Only a selection was taken, and hits are over-represented in it overall.
PolyA inhibitor: polyadenylation inhibitors in yeast reporter cells, primary screen, luminescence, S. cerevisiae; S. cerevisiae SKY197-pL101 polyadenylation reporter, beta-gal luminescence; efflux-impaired pdr1/pdr3 knockout yeast; score 100 = 6 SD above DMSO; activity score, % at 12 µM; hit rate 0.02% among 300,000; AID 1875, 2009;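 active means lowest replicate activity score at least 50, where 100 means six control SD above control mean; inconclusive means lowest score under 50 but half or more replicates reach 50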;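 further: yeast exposed to compound for 9 h at 30 °C; higher score means more reporter readthrough which indicates perturbed polyadenylation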
NLRP3 yeast inh: NALP3 inflammasome inhibitors in reconstituted yeast, primary screen, luminescence, uHTS; Yeast reconstituted NLRP3/ASC/caspase-1, beta-gal luminescence, 24 h; inhibition, % at 10 µM; hit rate 0.39% among 330,000;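 active means inhibition of 50% or more; inactive means inhibition below 50%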;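 further: plate controls were induced DMSO wells for no effect and uninduced yeast grown without galactose for full effect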
NALP1 inh: NALP1 inflammasome inhibitors in reconstituted yeast, colorimetric, S. cerevisiae, triplicate retest; AID 2071, 2009; inhibition, % at 10 µM; hit rate 0.61% among 280,000; S. cerevisiae NALP1/ASC/caspase-1 growth, X-gal OD620, 72 h; in the data active means inhibition mostly above about 24%, no sharp cut-off; inactive means mostly below about 32%
L major viab: Leishmania major promastigote growth inhibition, primary screen. Leishmania major promastigotes, resazurin fluorescence viability. inhibition, % at 10 µM. AID 1063, 2008. hit rate 9% among 200,000; in the data active means inhibition above about 50%;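 further: promastigotes grown with compound for 44 hours at 28 °C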
Calb FLC: C. albicans growth inhibition with fluconazole, primary screen, CaCi-2 strain, Alamar Blue fluorescence; growth inhibition, % (no concentration beside the values); C. albicans CaCi-2 (fluconazole-resistant clinical isolate) + fluconazole, 48 h; AID 1979, 2009; hit rate 0.57% among 300,000;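 active means growth inhibition above about 58% in most replicates, limit read from the data, passing the limit was not always enough; inconclusive means exactly half the replicates above a set limit; inactive means most replicates below a set limit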;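 further: all wells also contain fluconazole at 8 µg/ml as a sub-toxic cotreatment; 0% = median of DMSO wells and 100% = median of geldanamycin control wells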
T cruzi repl: inhibitors of intracellular T. cruzi growth, primary screen, luminescence, NIH3T3 host cells; T. cruzi beta-gal in NIH3T3, 90 h; inhibition, % (no concentration beside the values); hit rate 1.4% among 300,000; AID 1885, 2009;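 active means mean inhibition across valid replicates above about 55%, limit read from the data; inconclusive means mean below that limit but half or more replicates reach it; inactive means mean below it, under half of replicates reach it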;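 further: signal also drops with host cell toxicity which is not excluded here; 0% = plate median of DMSO wells and 100% = zero luminescence signal; higher percent means less beta-gal luminescence so fewer parasites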
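System: NIH/3T3 fibroblasts plus reporter T. cruzi. Medium: DMEM plus 2% FBS. Probe or stimulus: 5000 reporter trypomastigotes per well. Compound: single 50 nL compound addition per well in DMSO. Incubation: co-culture of at least 90 h after 3 h attachment. Detection: GalScreen β-gal luminescence, detergent lysis, 60 min. Evaluation: parasite load inhibition, %.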
* marks the source's active call; other numbers are inactive results.

For Cc1cc(C)nc(/N=C(\N)Nc2cccc(OCc3ccccc3)c2)n1 the results were PolyA inhibitor 11, NLRP3 yeast inh 23, NALP1 inh -8, Calb FLC -26 and T cruzi repl -14.
Screening CC(=O)c1cc2c(cc1N/C(=N/S(=O)(=O)c1ccc(C)cc1)c1ccccc1)OCO2 returned PolyA inhibitor -27, NLRP3 yeast inh 15, NALP1 inh 20, L major viab 59*, Calb FLC -1 and T cruzi repl 31.
For COc1cc(C2CC(=O)c3cnc(N4CCN(Cc5ccccc5)CC4)nc3C2)cc(OC)c1OC (stereo not given) the results were PolyA inhibitor 19, NLRP3 yeast inh 14, NALP1 inh 39, L major viab 46, Calb FLC -9 and T cruzi repl 0.
For CCc1ccccc1Nc1nc2ccccc2n1CC the results were PolyA inhibitor -17, NLRP3 yeast inh 11, NALP1 inh 20, L major viab 72*, Calb FLC -9 and T cruzi repl 17.
For Cc1ccc(S(=O)(=O)N2CCC(C(=O)NNC(=O)C3CC3)CC2)cc1Cl the results were PolyA inhibitor 12, NLRP3 yeast inh -6, NALP1 inh 9, L major viab -5, Calb FLC -2 and T cruzi repl 2.
`O=C(O)c1ccc(Nc2nc3c(s2)CCCC3)cc1` gave PolyA inhibitor -23, NLRP3 yeast inh -8, NALP1 inh 11, L major viab 7, Calb FLC -28 and T cruzi repl 5.
`COc1c(C)cc(C(=O)C2CCCN(Cc3ccc(Oc4ncccn4)cc3)C2)cc1C` (stereo not given) gave PolyA inhibitor -8, NLRP3 yeast inh 5, NALP1 inh 1, L major viab 82*, Calb FLC 3 and T cruzi repl 33.
Screening COc1ccc(C(CC(=O)c2ccccc2)CC(=O)c2ccccc2)cc1 returned PolyA inhibitor 0, NLRP3 yeast inh 8, NALP1 inh -8, Calb FLC 9 and T cruzi repl 13.
CCN1CCN(C(=O)c2ccc(CSc3ccc(C)cc3)cc2)CC1 was read as PolyA inhibitor -14, NLRP3 yeast inh 23, NALP1 inh 6, L major viab 100*, Calb FLC 98* and T cruzi repl 35.
Screening O=c1c(Cc2ccccc2)c(O)ccn1C1CCCCCCC1 returned PolyA inhibitor -2, NLRP3 yeast inh 21, NALP1 inh 1, L major viab -8, Calb FLC 1 and T cruzi repl 0.
For CC(C)N1CCC2(CC1)N=C(c1ccc3c(c1)OCO3)CC(c1cc(Cl)ccc1O)N2 (stereo not given) the results were PolyA inhibitor -45, NLRP3 yeast inh 40, NALP1 inh 68*, L major viab 100*, Calb FLC -5 and T cruzi repl 6.
For C/C(N)=C(/C#N)C(=O)CN1CCCCC1 the results were PolyA inhibitor -5, NLRP3 yeast inh 15, NALP1 inh 13, L major viab -7, Calb FLC -23 and T cruzi repl -14.
Screening CC(C)Oc1ccc(C(CC(=O)O)n2cnnn2)cc1 (stereo not given) returned PolyA inhibitor -10, NLRP3 yeast inh 13, NALP1 inh 7, L major viab -6, Calb FLC 10 and T cruzi repl -21.
`COc1ccc(-n2nnnc2SCc2nc3ccccc3s2)cc1` gave PolyA inhibitor -13, NLRP3 yeast inh 39, NALP1 inh 1, L major viab 0, Calb FLC -2 and T cruzi repl -5.
For Cc1cccn2c(=O)c(C=NCc3ccco3)c(Nc3ccc(SC(F)F)cc3)nc12 the results were PolyA inhibitor -2, NLRP3 yeast inh -3, NALP1 inh 4, L major viab 91*, Calb FLC 0 and T cruzi repl 9.
CCOC(=O)C1CCC(CNCc2ccc(Cl)cc2)CC1 (stereo not given) was read as PolyA inhibitor -47, NLRP3 yeast inh 30, NALP1 inh 40, L major viab 92*, Calb FLC -17 and T cruzi repl 11.
For O=C(NCC1CCCO1)c1ccc2c(c1)C(=O)N(c1cccc([N+](=O)[O-])c1)C2=O (stereo not given) the results were PolyA inhibitor -5, NLRP3 yeast inh 13, NALP1 inh -1, Calb FLC -2 and T cruzi repl -7.
Screening COc1ccc(OC(=O)COc2cccc(C)c2)cc1 returned PolyA inhibitor 3, NLRP3 yeast inh 21, NALP1 inh -3, Calb FLC 24 and T cruzi repl -3.
For COc1ccc2nc(-n3c(C)ccc3C)sc2c1 the results were PolyA inhibitor -2, NLRP3 yeast inh 5, NALP1 inh 14, L major viab -5, Calb FLC 2 and T cruzi repl -10.
O=C(O)c1ccc(/C=C(\c2nc3ccccc3[nH]2)c2nc3ccccc3s2)cc1 was read as PolyA inhibitor 13, NLRP3 yeast inh 14, Calb FLC 5 and T cruzi repl -5.
Screening O=C(COC(=O)Cc1ccc(S(=O)(=O)N2CCOCC2)s1)NCc1ccc(Cl)cc1 returned PolyA inhibitor 56*, NLRP3 yeast inh 1, NALP1 inh 0, L major viab -3, Calb FLC -12 and T cruzi repl 3.
`CCCCOP(=O)(c1ccc(N(C)C)cc1)C(O)c1ccccc1F` (stereo not given) gave PolyA inhibitor -9, NLRP3 yeast inh 0, NALP1 inh 33, L major viab 4, Calb FLC 95* and T cruzi repl 1.
CN1CCN(c2ccc(S(=O)(=O)N3CCCCC3)cc2NC(=O)c2ccc(C#N)cc2)CC1 was read as PolyA inhibitor -7, NLRP3 yeast inh 18, NALP1 inh 11, L major viab 2, Calb FLC 13 and T cruzi repl 56*.
`Cc1cc2ncn(/N=C/c3ccc([N+](=O)[O-])s3)c2cc1C` gave PolyA inhibitor -10, NALP1 inh 59*, L major viab 100*, Calb FLC -6 and T cruzi repl 38.
`COCCN1CC(O)=C(c2nc3ccccc3c(=O)[nH]2)C1=N` gave PolyA inhibitor 1, NLRP3 yeast inh 8, NALP1 inh 1, L major viab 8, Calb FLC -13 and T cruzi repl -6.
O=C(CN1C(=O)C2C3C=CC(C4CC34)C2C1=O)OCC(=O)c1ccccc1 (stereo not given) was read as PolyA inhibitor 12, NLRP3 yeast inh -1, NALP1 inh 14, L major viab 22, Calb FLC 3 and T cruzi repl -6.
For COCCN(Cc1cc2cc(C)ccc2[nH]c1=O)S(=O)(=O)c1ccc(Cl)cc1 the results were PolyA inhibitor 5, NLRP3 yeast inh 2, NALP1 inh 3, Calb FLC 10 and T cruzi repl 10.
For O=C(CN1CCCCC1)NCCNc1ccc(C(F)(F)F)cc1[N+](=O)[O-] the results were PolyA inhibitor 17, NLRP3 yeast inh 26, NALP1 inh 33, L major viab 13, Calb FLC inconclusive and T cruzi repl 16.
